The IC50 is the concentration needed to halve the response being measured.

This passage reports Activity and IC50 results from ChEMBL document CHEMBL1153534, “Design and synthesis of androgen receptor antagonists with bulky side chains for overcoming antiandrogen resistance” (J Med Chem, 2009).

Assay [1] deals with T1, Androgen receptor (Homo sapiens) (UniProt P10275).
T1 sequence (whole entry): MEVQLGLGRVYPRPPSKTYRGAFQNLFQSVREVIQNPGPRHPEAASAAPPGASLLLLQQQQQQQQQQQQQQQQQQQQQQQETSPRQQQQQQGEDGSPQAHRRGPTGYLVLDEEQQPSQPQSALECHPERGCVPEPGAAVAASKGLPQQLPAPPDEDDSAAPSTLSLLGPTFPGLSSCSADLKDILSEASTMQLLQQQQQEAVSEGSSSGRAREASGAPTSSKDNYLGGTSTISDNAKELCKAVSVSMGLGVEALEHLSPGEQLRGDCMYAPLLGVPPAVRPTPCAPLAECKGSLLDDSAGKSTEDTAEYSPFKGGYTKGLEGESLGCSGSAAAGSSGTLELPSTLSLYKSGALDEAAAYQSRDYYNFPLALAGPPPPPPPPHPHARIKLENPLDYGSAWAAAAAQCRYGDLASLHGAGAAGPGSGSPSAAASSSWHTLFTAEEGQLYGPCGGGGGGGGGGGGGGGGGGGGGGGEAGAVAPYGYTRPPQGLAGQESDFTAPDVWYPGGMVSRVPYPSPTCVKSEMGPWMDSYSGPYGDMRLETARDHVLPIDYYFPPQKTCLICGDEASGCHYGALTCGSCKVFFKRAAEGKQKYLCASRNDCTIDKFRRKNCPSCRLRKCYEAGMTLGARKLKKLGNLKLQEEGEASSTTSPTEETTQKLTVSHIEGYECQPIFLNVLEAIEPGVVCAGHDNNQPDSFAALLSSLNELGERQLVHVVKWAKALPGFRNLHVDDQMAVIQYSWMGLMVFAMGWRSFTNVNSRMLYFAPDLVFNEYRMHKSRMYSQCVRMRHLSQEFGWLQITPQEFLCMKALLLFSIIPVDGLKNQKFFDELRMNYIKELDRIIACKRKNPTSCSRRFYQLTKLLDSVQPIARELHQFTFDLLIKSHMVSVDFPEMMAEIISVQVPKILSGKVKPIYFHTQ
As to the kind of experiment: Antiandrogenic activity in human PC3 cells expressing wild-type androgen receptor assessed as inhibition of DHT-induced ARE-dependent transactivation at 1 uM after 24 hrs by luciferase reporter gene assay. The class given is cell-based. Conditions: PC-3. The procedure, abridged:
(§1)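 PC-3 cells, which lack endogenous AR, transiently transfected with plasmids expressing human AR (WT, T877A, W741C or H874Y) plus an ARE-driven MMTV-luc reporter. Cells were treated with or without 0.1 nM DHT. Firefly luciferase was standardized to a Renilla control and normalized to the 0.1 nM DHT signal. Mean ± sd.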
On the technique in general: A reporter such as luciferase makes a cellular process visible.

The subject of assay [2] is PC-3. As to the kind of experiment: Activity in human PC3 cells expressing androgen receptor H874Y mutant assessed as ARE-dependent transactivation at 0.1 uM after 24 hrs by luciferase reporter gene assay in absence of DHT. The class given is cell-based. The procedure, abridged:
as §1

Assay [3] deals with PC-3. Kind of assay: Antiandrogenic activity in human PC3 cells expressing androgen receptor T877A mutant assessed as inhibition of DHT-induced ARE-dependent transactivation at 1 uM after 24 hrs by luciferase reporter gene assay. The class given is cell-based. The procedure, abridged:
as §1

In assay [4] the test system is PC-3. Kind of assay: Antiandrogenic activity in human PC3 cells expressing androgen receptor W741C mutant assessed as inhibition of DHT-induced ARE-dependent transactivation at 1 uM after 24 hrs by luciferase reporter gene assay. The class given is cell-based. An outline of the steps:
as §1

Assay [5] concerns PC-3. Kind of assay: Cytotoxicity against human PC3 cells after 72 hrs by MTT assay. The class given is functional, cell-based. The conditions noted are these: Homo sapiens, PC-3, 72 h; read-out: IC50. On the technique in general: Formazan colour is commonly taken as a measure of viable cells.
For assay [6], the target named is T2, Androgen receptor (Rattus norvegicus) (UniProt P15207).
T2 sequence (whole entry): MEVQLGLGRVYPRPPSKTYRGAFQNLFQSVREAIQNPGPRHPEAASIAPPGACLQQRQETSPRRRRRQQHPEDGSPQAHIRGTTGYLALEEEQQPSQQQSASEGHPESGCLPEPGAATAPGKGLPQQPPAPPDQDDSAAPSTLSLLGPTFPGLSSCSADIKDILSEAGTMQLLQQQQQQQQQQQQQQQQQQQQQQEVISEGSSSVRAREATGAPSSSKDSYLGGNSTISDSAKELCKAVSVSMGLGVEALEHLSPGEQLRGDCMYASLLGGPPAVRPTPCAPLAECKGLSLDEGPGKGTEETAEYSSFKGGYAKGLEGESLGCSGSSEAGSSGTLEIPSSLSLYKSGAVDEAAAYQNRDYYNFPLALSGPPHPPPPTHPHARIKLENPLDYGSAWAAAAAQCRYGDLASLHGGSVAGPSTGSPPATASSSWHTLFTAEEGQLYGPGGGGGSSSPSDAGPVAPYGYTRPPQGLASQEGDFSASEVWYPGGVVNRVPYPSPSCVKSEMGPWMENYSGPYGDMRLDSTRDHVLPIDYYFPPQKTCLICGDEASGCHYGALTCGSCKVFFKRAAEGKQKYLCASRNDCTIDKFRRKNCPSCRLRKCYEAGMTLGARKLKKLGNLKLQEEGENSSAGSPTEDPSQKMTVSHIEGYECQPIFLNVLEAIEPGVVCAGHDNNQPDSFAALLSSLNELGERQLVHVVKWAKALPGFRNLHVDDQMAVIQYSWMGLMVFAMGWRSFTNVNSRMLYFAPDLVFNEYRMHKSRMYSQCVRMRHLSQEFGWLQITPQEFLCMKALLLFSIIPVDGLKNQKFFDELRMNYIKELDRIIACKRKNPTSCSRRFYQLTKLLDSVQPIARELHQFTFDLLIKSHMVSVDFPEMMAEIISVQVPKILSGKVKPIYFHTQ
Kind of assay: Binding affinity to rat androgen receptor ligand binding domain by competitive fluorescence polarization assay. The procedure, abridged: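 Competitive fluorescence polarization with the PolarScreen AR competitor kit, measuring displacement of a fluorescent tracer from the AR-LBD. Polarization was normalized to DMSO vehicle, which sets the maximum. Tracer without receptor sets the minimum, and DHT served as positive control. Average ± sd of experiments in triplicate.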

Another assay deals with LNCaP. As to the kind of experiment: Cytotoxicity against human LNCAP cells after 72 hrs by MTT assay. The class given is functional, cell-based.
Assay [7] in a line: Cytotoxicity against human C4-2B cells after 72 hrs by MTT assay. The class given is functional, cell-based. Conditions: LNCaP C4-2B.

Activity calls are given as the source filed them. No cut-off for these calls is given here.

Take `COc1cc(/C=C(\C(=O)/C=C/C2=C(C)CCCC2(C)C)C(=O)/C=C/c2ccc(O)c(OC)c2)ccc1O`: the outcome (in assay [1]; with PC-3 [3]; in the assay on PC-3 [4]) was Active. Besides, the result with PC-3 [2] was inactive. Also, the values for the IC50 (in the assay with PC-3 [5]; in the assay on LNCaP; in assay [7]) were 4200 nM, 1300 nM and 1600 nM, respectively. Also, the Activity result in assay [6] was “Dose-dependent effect”.
